Data taken from ChEMBL document CHEMBL1124666, “Novel linked antiviral and antitumor agents related to netropsin and distamycin: synthesis and biological evaluation” (1989).
In brackets after ≈: the same amount, converted by molar mass.

Columns and labels:
[1] = tested on: Vaccinia virus; experiment: Minimum inhibitory concentration against vaccinia virus in Vero cell cultures of experiment 2; format: functional; details: Orthopoxvirus vaccinia
[2] = tested on: Vaccinia virus; experiment: Minimum inhibitory concentration against vaccinia virus embryonic skin muscle cell cultures; format: functional; details: Orthopoxvirus vaccinia
[3] = tested on: Raji; experiment: Inhibitory effect on the proliferation of human B lymphoblast (Raji ) cells; format: functional; details: read-out: ID50 (the source's name)
[4] = tested on: FM3A; experiment: Inhibitory effect on the proliferation of murine mammary carcinoma (FM3A ) cells; format: functional; details: Mus musculus, read-out: ID50 (the source's name)
[5] = tested on: Human alphaherpesvirus 2; experiment: Minimum inhibitory concentration against Herpes simplex virus 2(G); format: functional
[6] = tested on: Vaccinia virus; experiment: Minimum inhibitory concentration against vaccinia virus in primary rabbit kidney cell cultures of experiment 1; format: functional; details: Orthopoxvirus vaccinia
[7] = tested on: Vaccinia virus; experiment: Minimum inhibitory concentration against vaccinia virus in Vero cell cultures of experiment 1; format: functional; details: Orthopoxvirus vaccinia
[8] = tested on: P388; experiment: Inhibitory effect on the proliferation of murine leukemia (P388) cells; format: functional; details: Mus musculus, read-out: ID50 (the source's name)
[9] = tested on: Vaccinia virus; experiment: (§1) Minimum inhibitory concentration against vaccinia virus in primary rabbit kidney cell cultures of experiment 2; format: functional, Orthopoxvirus vaccinia; details: Orthopoxvirus vaccinia; read-out: MIC
[10] = tested on: Vaccinia virus; experiment: Minimum cytotoxic concentration against vaccinia virus in HeLa cell cultures; format: functional; details: Orthopoxvirus vaccinia
[11] = tested on: Vaccinia virus; experiment: Minimum cytotoxic concentration against vaccinia virus in Vero cell cultures; format: functional; details: Orthopoxvirus vaccinia
[12] = Inhibition of Moloney Murine Leukemia Associated Reverse Transcriptase; format: functional, Mus musculus
[13] = tested on: Vesicular stomatitis virus; experiment: Minimum inhibitory concentration against Vesicular stomatitis virus; format: functional
[14] = tested on: Vaccinia virus; experiment: Minimum cytotoxic concentration against vaccinia virus in primary rabbit kidney cell cultures; format: functional; details: Orthopoxvirus vaccinia
[15] = tested on: Human alphaherpesvirus 1; experiment: Minimum inhibitory concentration against Herpes simplex virus 1(KOS); format: functional
[16] = tested on: Vaccinia virus; experiment: Minimum cytotoxic concentration against vaccinia virus embryonic skin muscle cell cultures; format: functional; details: Orthopoxvirus vaccinia
[17] = tested on: L1210; experiment: Inhibitory effect on the proliferation of murine leukemia (L1210 ) cells; format: functional; details: Mus musculus, read-out: ID50 (the source's name)
[18] = tested on: Vaccinia virus; experiment: as §1; format: functional; details: Orthopoxvirus vaccinia
[19] = tested on: Calf thymus DNA; experiment: Relative binding constant to calf thymus DNA; format: nucleic-acid assay; details: Bos taurus
Method in brief: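 Ethidium displacement: Tris-EDTA buffer pH 8 with 1.3 μM ethidium bromide and calf thymus DNA (1.35 μM final); drug aliquots added, fluorescence read after a few minutes' equilibration (excitation 525 nm, emission 600 nm). Drug level giving 50% fluorescence decrease converted to relative binding constant taking ethidium binding constant as 10^7 M-1.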

[20] = Inhibitory effect on the proliferation of human T-lymphoblast (Molt/4F ) cells; format: functional; details: read-out: ID50 (the source's name)
[21] = tested on: Vaccinia virus; experiment: Minimum inhibitory concentration against Vaccinia virus; format: functional; details: Orthopoxvirus vaccinia
[22] = Minimum cytotoxic concentration in primary rabbit kidney (PRK) cell cultures; format: functional, Oryctolagus cuniculus

SMILES	MIC [1] [µg/mL]	MIC [2] [µg/mL]	IC50 [3] [µg/mL]	IC50 [4] [µg/mL]	MIC [5] [µg/mL]	MIC [6] [µg/mL]	MIC [7] [µg/mL]	IC50 [8] [µg/mL]	MIC [9] [µg/mL]	MCC [10] [µg/mL]	MCC [11] [µg/mL]	ID50 [12] [µg/mL]	MIC [13] [µg/mL]	MCC [14] [µg/mL]	MIC [15] [µg/mL]	MCC [16] [µg/mL]	MIC [18] [µg/mL]	Binding constant [19] [M⁻¹]	MIC [21] [µg/mL]	MCC [22] [µg/mL]	also measured
Cl.Cl.Cn1cc(NC(=O)c2cc(NC(=O)CCCCCCCCC(=O)Nc3cc(C(=O)Nc4cc(C(=O)NCCC(=N)N)n(C)c4)n(C)c3)cn2C)cc1C(=O)NCCC(=N)N	> 40	0.2	3.24	22.1	> 10	2	20	0.98	20	100	> 40	20.9	> 10	> 40	> 10	> 100	2	1.7e+07	0.7	>40	IC50 [17]: 4.21 µg/mL; IC50 [20]: 2.97 µg/mL
Cl.Cl.Cn1cc(NC(=O)c2cc(NC(=O)CC(=O)Nc3cc(C(=O)Nc4cc(C(=O)NCCC(=N)N)n(C)c4)n(C)c3)cn2C)cc1C(=O)NCCC(=N)N	2	0.2	3.39	5.87	> 4	2	2	0.91	2	> 40	> 40	39	> 10	40	> 4	> 40	2	3.6e+07	0.2	>10	IC50 [17]: 28.5 µg/mL; IC50 [20]: 2.85 µg/mL
O=C(O)C1=CC(=C(c2ccc(O)c(C(=O)O)c2)c2ccc(O)c(C(=O)O)c2)C=CC1=O [AURINTRICARBOXYLIC ACID]	–	–	–	–	–	–	–	–	–	–	–	1.42 (≈ 3.36 µM)	–	–	–	–	–	–	–	–	–
Nc1nccc2c1ncn2[C@@H]1C[C@H](CO)[C@@H](O)[C@H]1O [3-DEAZAARISTEROMYCIN A]	0.2 (≈ 0.757 µM)	2 (≈ 7.57 µM)	–	–	300 (≈ 1140 µM)	2 (≈ 7.57 µM)	0.2 (≈ 0.757 µM)	–	0.7 (≈ 2.65 µM)	> 400	> 200	–	0.7 (≈ 2.65 µM)	> 400	> 400	> 400	2 (≈ 7.57 µM)	–	2 (≈ 7.57 µM)	>400	–
NC(=O)c1ncn([C@@H]2O[C@H](CO)[C@@H](O)[C@H]2O)n1 [RIBAVIRIN]	20 (≈ 81.9 µM)	70 (≈ 287 µM)	–	–	300 (≈ 1230 µM)	20 (≈ 81.9 µM)	7 (≈ 28.7 µM)	–	20 (≈ 81.9 µM)	> 400	> 400	–	> 400	> 400	> 400	> 400	7 (≈ 28.7 µM)	–	20 (≈ 81.9 µM)	>400	–
Cl.Cl.Cn1cc(NC(=O)c2cc(NC(=O)CCCCCC(=O)Nc3cc(C(=O)Nc4cc(C(=O)NCCC(=N)N)n(C)c4)n(C)c3)cn2C)cc1C(=O)NCCC(=N)N	20	0.7	11.1	> 100	70	7	20	4.4	20	> 200	> 200	72.5	> 200	> 200	150	200	7	1.2e+07	2	400	IC50 [17]: > 100 µg/mL; IC50 [20]: 5.74 µg/mL
Cn1cc(NC(=O)c2cc(NC(=O)CCC(=O)Nc3cc(C(=O)Nc4cc(C(=O)NCCC(=N)N)n(C)c4)n(C)c3)cn2C)cc1C(=O)NCCC(=N)N	–	–	–	–	–	–	–	–	–	–	–	–	–	–	–	–	–	7.2e+07	–	–	–
Cl.Cl.Cn1cc(NC(=O)c2cc(NC(=O)CCCC(=O)Nc3cc(C(=O)Nc4cc(C(=O)NCCC(=N)N)n(C)c4)n(C)c3)cn2C)cc1C(=O)NCCC(=N)N	150	7	> 100	> 100	200	20	70	6.4	40	> 400	> 400	39.9	> 200	> 200	> 200	400	20	1.8e+07	7	>200	IC50 [17]: > 100 µg/mL; IC50 [20]: > 100 µg/mL
